Results published in ChEMBL document CHEMBL1833810, “Synthesis and study of a series of 3-arylcoumarins as potent and selective monoamine oxidase B inhibitors” (J Med Chem, 2011).

Legend:
[1] = molecular target: T1, Amine oxidase [flavin-containing] A (Homo sapiens, UniProt P21397); assay: Inhibition of human recombinant MAO-A expressed in insect BT1-TN-5B1-4 cells assessed as production of hydrogen peroxide from p-tyramine up to 15 mins by amplex red-based fluorometric assay
T1 sequence (P21397 whole entry): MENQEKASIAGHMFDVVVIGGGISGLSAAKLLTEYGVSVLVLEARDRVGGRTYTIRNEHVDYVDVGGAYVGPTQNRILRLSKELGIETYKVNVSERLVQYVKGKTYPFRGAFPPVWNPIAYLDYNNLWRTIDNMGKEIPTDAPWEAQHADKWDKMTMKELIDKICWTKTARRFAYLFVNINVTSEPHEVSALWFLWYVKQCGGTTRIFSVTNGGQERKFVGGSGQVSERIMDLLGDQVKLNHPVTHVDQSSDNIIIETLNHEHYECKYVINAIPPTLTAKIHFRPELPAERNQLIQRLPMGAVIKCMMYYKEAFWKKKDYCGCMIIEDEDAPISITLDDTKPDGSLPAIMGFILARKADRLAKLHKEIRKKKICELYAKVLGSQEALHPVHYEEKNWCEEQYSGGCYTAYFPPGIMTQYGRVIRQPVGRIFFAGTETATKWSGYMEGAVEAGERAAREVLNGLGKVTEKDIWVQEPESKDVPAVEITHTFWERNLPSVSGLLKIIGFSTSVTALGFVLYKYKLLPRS

[2] = molecular target: T2, Amine oxidase [flavin-containing] B (Homo sapiens, UniProt P27338); assay: Inhibition of human recombinant MAO-B expressed in insect BT1-TN-5B1-4 cells assessed as production of hydrogen peroxide from p-tyramine up to 15 mins by amplex red-based fluorometric assay; assay type: cell-based
T2 sequence (P27338 whole entry): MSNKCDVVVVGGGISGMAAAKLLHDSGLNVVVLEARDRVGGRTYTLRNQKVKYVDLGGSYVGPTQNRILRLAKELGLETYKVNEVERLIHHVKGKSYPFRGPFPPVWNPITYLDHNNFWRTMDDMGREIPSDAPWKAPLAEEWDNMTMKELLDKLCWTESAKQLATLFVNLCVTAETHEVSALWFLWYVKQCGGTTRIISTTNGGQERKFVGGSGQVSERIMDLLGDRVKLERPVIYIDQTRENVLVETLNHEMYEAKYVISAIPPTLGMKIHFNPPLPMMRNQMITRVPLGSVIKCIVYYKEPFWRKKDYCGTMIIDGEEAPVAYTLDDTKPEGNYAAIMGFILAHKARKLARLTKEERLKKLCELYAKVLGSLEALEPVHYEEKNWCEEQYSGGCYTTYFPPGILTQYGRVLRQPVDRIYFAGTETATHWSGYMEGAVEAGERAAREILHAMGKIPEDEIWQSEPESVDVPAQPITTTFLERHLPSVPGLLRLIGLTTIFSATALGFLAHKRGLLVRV

Homo sapiens = species on record: Homo sapiens; assay: Selectivity index, ratio of IC50 for human recombinant MAO-A to IC50 for human recombinant MAO-B
[3] = molecular target: T1, Amine oxidase [flavin-containing] A; assay: Inhibition of human recombinant MAO-A expressed in insect BT1-TN-5B1-4 cells assessed as production of hydrogen peroxide from p-tyramine at 100 uM up to 15 mins by amplex red-based fluorometric assay; details: 0.25 h; for inhibition (INH): 100 µM
Procedure, shortened: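 Recombinant hMAO-A came from microsomes of baculovirus-infected BTI-TN-5B1-4 insect cells, at 1.1 μg protein. It was preincubated with the test drug in 0.05 M sodium phosphate, pH 7.4, for 15 min at 37 °C. The reaction was started with 200 μM Amplex Red, 1 U/mL HRP and 1 mM p-tyramine (final). H2O2-derived resorufin fluorescence (ex 545, em 590 nm) was read over 15 min. Enzyme-free background was subtracted against vehicle controls. 100 μM was the highest concentration tested.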

[4] = molecular target: T2, Amine oxidase [flavin-containing] B; assay: Inhibition of human recombinant MAO-B expressed in insect BT1-TN-5B1-4 cells assessed as production of hydrogen peroxide from p-tyramine at 100 uM up to 15 mins by amplex red-based fluorometric assay; details: 0.25 h
Procedure, shortened: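 hMAO-B was used as microsomes from BTI-TN-5B1-4 insect cells infected with recombinant baculovirus, at 7.5 μg protein. It was preincubated for 15 min at 37 °C with the test drug in sodium phosphate buffer, 0.05 M, pH 7.4. The reaction was then started with final 200 μM Amplex Red, 1 U/mL horseradish peroxidase and 1 mM p-tyramine. Resorufin fluorescence (545/590 nm) was followed at 37 °C for 15 min, minus the no-enzyme background and relative to vehicle controls. The top concentration was 100 μM.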

Row | SMILES | IC50 [1] [nM] | IC50 [2] [nM] | Ratio IC50 (Homo sapiens) | inhibition (INH) [3] | inhibition at 100 µM [3] [%] | inhibition (INH) [4]
1 | COc1ccc(-c2cc3cc(C)ccc3oc2=O)cc1OC | 25100 | 2.73 | 9210 |  |  | 
2 | Cc1ccc(-c2cc3cc(C)ccc3oc2=O)cc1 |  |  |  | Not Active |  | 
3 | COc1cc(OC)cc(-c2cc3cc(C)ccc3oc2=O)c1 |  |  | > 11100 | Not Active |  | 
4 | Cc1cccc(-c2cc3cc(C)ccc3oc2=O)c1 |  | 15 | > 6670 |  | 40 | 
5 | COc1cc(-c2cc3cc(C)ccc3oc2=O)ccc1Br |  | 3.25 | > 31200 | Not Active |  | 
6 | Cc1ccc2oc(=O)c(-c3ccccc3)cc2c1 |  |  | > 352 | Not Active |  | 
7 | COc1cccc(-c2cc3cc(C)ccc3oc2=O)c1 |  |  | > 125000 | Not Active |  | 
8 | Cc1ccc2oc(=O)c(-c3cccc(O)c3)cc2c1 | 35000 | 650 | 54 |  |  | 
9 | Cc1ccc(-c2cc3cc(OC4CCCC4)ccc3oc2=O)cc1 |  | 14500 | > 6.9 | Not Active |  | 
10 | Cc1ccc2oc(=O)c(-c3ccc(O)cc3)cc2c1 |  |  |  | Not Active |  | 
11 | COc1ccc(-c2cc3cc(C)ccc3oc2=O)cc1 |  |  | > 7660 | Not Active |  | 
12 | Cc1ccc(-c2cc3cc(O)ccc3oc2=O)cc1 | 24900 | 67.1 | 372 |  |  | 
13 | CC(=O)COc1ccc2oc(=O)c(-c3ccc(C)cc3)cc2c1 |  | 5520 | > 18 | Not Active |  | 
14 | CC(=O)COc1cccc(-c2cc3cc(C)ccc3oc2=O)c1 |  | 180 | > 555 |  | 40 | 
15 | COc1ccc2oc(=O)c(-c3ccc(C)cc3)cc2c1 |  | 1.52 | > 6790 | Not Active |  | 
16 | COc1ccc2oc(=O)c(-c3cccc(C)c3)cc2c1 |  | 17.1 | > 5880 | Not Active |  | 
17 | COc1cc(-c2cc3cc(C)ccc3oc2=O)c(Br)c(OC)c1OC |  |  |  | Not Active |  | Not Active
18 | COc1ccc(-c2cc3cc(C)ccc3oc2=O)cc1Br |  | 0.74 | > 136000 | Not Active |  | 
19 | COc1ccccc1-c1cc2cc(C)ccc2oc1=O |  |  |  | Not Active |  | Not Active
20 | COc1cc(OC)c(Br)c(-c2cc3cc(C)ccc3oc2=O)c1 |  | 54000 | > 1.9 | Not Active |  | 
21 | Cc1ccc2oc(=O)c(-c3ccccc3O)cc2c1 | 21600 | 120 | 180 |  |  | 
22 | COc1cc(-c2cc3cc(C)ccc3oc2=O)cc(OC)c1OC |  |  | > 623 | Not Active |  | 
